The test system of series [1] is MOR. The following applies: cited from earlier work.
For series [2], the target named is hMOR (β-arrestin1) (Homo sapiens, UniProt P35372). The class given is cell-based.
In series [3] the target is hMOR (human MOR) (Homo sapiens, UniProt P35372). Description: biochemical. The class given is binding.
Series [4] deals with murine MOR (Mus musculus, UniProt P42866). Description: BRET-based Nb33 recruitment assay, mMOR. The class given is cell-based. The following applies: for Nb33 recruitment efficacy at murine MOR: HEK293-T cells, compared to DAMGO.
In series [5] the target is hMOR (Gz) (Homo sapiens, UniProt P35372). Description: cell-based. The following applies: read-out: Emax at Gz.
Series [6] has as its system GABAA receptor-mediated IPSCs in VTA neurons. Description: Whole cell electrophysiology, evoked IPSCs in VTA neurons of acute brain slices. The class given is cell-based, rat. The following applies: 10 μM; compared to 5 μM DAMGO and 10 μM morphine.
Series [7] deals with hMOR (Gi-1) (Homo sapiens, UniProt P35372). As to the kind of experiment: cell-based. The following applies: for Emax: read-out: Gi-1 Emax.
Series [8] has as its target hMOR (β-arrestin2) (Homo sapiens, UniProt P35372). Description: cell-based. The following applies: for Emax: read-out: β-arrestin2 recruitment Emax (BRET).
For series [9], the target named is hMOR (GoA and GoB) (Homo sapiens, UniProt P35372). Description: cell-based. The following applies: read-out: Emax at GoA and GoB.
Series [10] has as its system mice. As to the kind of experiment: Locomotor effect, CLAMS. The class given is in vivo, mouse.
Series [11] deals with mice. Description: Respiratory rate, CLAMS. The class given is in vivo, mouse.
The test system of series [12] is C57BL/6J mice. The following applies: mouse, in vivo.
Series [13] deals with MOR KO, KOR KO and DOR KO mice. As to the kind of experiment: 55 °C tail withdrawal antinociception in opioid receptor knock-out mice. The following applies: 10 mg/kg, sc, relative to WT. The class given is in vivo, mouse.
Series [14] addresses hMOR (Homo sapiens, UniProt P35372). Description: cell-based.
The test system of series [15] is DOR. Description: BRET Gi-1 activation assay at DOR. The class given is cell-based. The method in brief: (§1)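 Cells were plated in 6-well dishes (700,000–800,000 cells/well) or 10 cm dishes and transfected 2–4 h later with receptor:Gα-RLuc8:Gβ:Gγ-GFP2 at 1:1:1:1. The next day they were replated on poly-D-lysine 96-well plates (30,000–50,000 cells/well). One day later, in HBSS + 20 mM HEPES pH 7.4 with coelenterazine 400a, cells equilibrated 5 min, then drug 5 min. BRET2 ratio was GFP2 (510 nm)/RLuc8 (395 nm), sixth of six serial reads.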

The test system of series [16] is KOR. As to the kind of experiment: BRET Gi-1 activation assay at KOR. The class given is cell-based. The method in brief:
as §1

For series [17], the system named is C57BL/6J mice. The following applies: sc; cited from earlier work.
Where [18] appears, read: 45 mg/kg, sc (15-fold antinociceptive ED50).

Some results are limits rather than exact numbers.

Sequence of hMOR (β-arrestin1) (P35372 whole entry): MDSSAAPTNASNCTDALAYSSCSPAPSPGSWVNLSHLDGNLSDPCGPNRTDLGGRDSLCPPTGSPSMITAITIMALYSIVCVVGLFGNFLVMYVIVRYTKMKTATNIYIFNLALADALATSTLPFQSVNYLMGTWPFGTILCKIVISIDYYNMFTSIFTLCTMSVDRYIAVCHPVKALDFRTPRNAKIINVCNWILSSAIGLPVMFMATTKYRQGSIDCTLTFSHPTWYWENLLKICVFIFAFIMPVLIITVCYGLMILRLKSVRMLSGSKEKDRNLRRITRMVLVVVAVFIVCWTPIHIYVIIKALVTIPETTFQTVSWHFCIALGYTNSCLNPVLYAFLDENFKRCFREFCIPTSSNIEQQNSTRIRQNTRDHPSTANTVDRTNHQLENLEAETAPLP
Sequence of hMOR (GoA and GoB) (P35372 whole entry): as above
Sequence of hMOR (Gz) (P35372 whole entry): as above
Sequence of hMOR (Gi-1) (P35372 whole entry): as above
Sequence of hMOR (β-arrestin2) (P35372 whole entry): as above
Sequence of murine MOR (P42866 whole entry): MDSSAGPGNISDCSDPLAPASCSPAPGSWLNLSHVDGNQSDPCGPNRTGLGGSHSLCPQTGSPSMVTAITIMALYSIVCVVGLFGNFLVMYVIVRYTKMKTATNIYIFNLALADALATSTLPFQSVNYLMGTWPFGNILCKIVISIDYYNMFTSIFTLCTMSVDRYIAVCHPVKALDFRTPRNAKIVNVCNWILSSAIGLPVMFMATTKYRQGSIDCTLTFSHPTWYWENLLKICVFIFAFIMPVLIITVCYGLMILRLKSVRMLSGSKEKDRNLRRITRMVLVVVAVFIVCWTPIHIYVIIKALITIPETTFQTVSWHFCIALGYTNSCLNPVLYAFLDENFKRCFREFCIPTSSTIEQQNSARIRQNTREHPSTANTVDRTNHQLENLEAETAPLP
Sequence of hMOR (human MOR) (P35372 whole entry): as the sequence (P35372 whole entry) above
Sequence of hMOR (P35372 whole entry): as above

`C[C@@H](Cc1ccsc1)NC(=O)NC[C@H](Cc1ccc(O)cc1)N(C)C` [PZM21]: the “Nb33 recruitment efficacy (literature)” value in series [1] is 38%.

As for `CC[C@@H]1CN2CC[C@@]3(O)C(=Nc4cccc(C)c43)[C@@H]2C[C@@H]1/C(=C\OC)C(=O)OC` [Compound 5, Methyl(E)-2-((2S,3S,7aS,12bS)-3-ethyl-7a-hydroxy-8-methyl-1,2,3,4,6,7,7a,12b-octahydroindolo[2,3-a]quinolizin-2-yl)-3-methoxyacrylate], the “β-arrestin1 recruitment (BRET), words” value in series [2] is “failed to show recruitment”. The molecule also showed an inhibitory constant (Ki) in [3] of 15 to 17 nM. In addition, the “Nb33 recruitment efficacy at murine MOR” value in [4] was 15–18%. The Emax in series [5] is 79 to 86%; in series [7] it was 60 to 70%; in [8], less than 10%; in series [9], 63 to 75%. In series [6], the “mean inhibition of evoked IPSCs” value is on record as “smaller”. The “β-arrestin2 recruitment (BRET), words” value in series [8] is “not measurable”.

For the molecule `COc1ccsc1CNCC[C@@]1(c2ccccn2)CCOC2(CCCC2)C1` [TRV130], the “Nb33 recruitment efficacy (literature)” value in series [1] was 42%.

As for `CC[C@@H]1CN2CC[C@@]3(O)C(=Nc4cccc(-c5ccoc5)c43)[C@@H]2C[C@@H]1/C(=C\OC)C(=O)OC` [Compound 6 (SC13), Methyl(E)-2-((2S,3S,7aS,12bS)-3-ethyl-8-(furan-3-yl)-7a-hydroxy-1,2,3,4,6,7,7a,12b-octahydroindolo[2,3-a]quinolizin-2-yl)-3-methoxyacrylate], in series [10] (setting [18]), the locomotor effect result is “no hyperlocomotion”. Also, in [11] (setting [18]), the “respiratory effects (breath rate)” value is “no statistically significant respiratory effects”. In addition, the “β-arrestin1 recruitment (BRET), words” value in [2] was “failed to show recruitment”. Further, the “place conditioning (CPP/CPA)” value in series [12] is on record as “no signs of CPP or CPA”. Moreover, the “antinociception in MOR KO mice” value in series [13] is recorded as “significantly reduced”. Moreover, the “antinociception in KOR KO mice” value in [13] (p = 0.058) is reported as “remained intact”. Moreover, the “antinociception in DOR KO mice” value in series [13] (p = 0.13) was “remained intact”. The EC50 came out at 730 nM in [14], 12 nM in [4] and 145 nM in series [7]. The “fold lower potency at DOR versus MOR, Gi-1 activation” value in [15] is ~ 100 fold. The “fold lower potency at KOR versus MOR, Gi-1 activation” value in series [16] was ~ 100 fold. Besides, the Emax is 79 to 86% in series [5], 60 to 70% in series [7], less than 10% in series [8] and 63 to 75% in series [9]. In addition, in series [6], the “mean inhibition of evoked IPSCs” value is reported as “smaller”. For the same molecule, the “β-arrestin2 recruitment (BRET), words” value in series [8] is listed as “not measurable”.

With `CC[C@@H]1CN2CC[C@@]3(O)C(=Nc4cccc(-c5ccccc5)c43)[C@@H]2C[C@@H]1/C(=C\OC)C(=O)OC` [Compound 4, Methyl(E)-2-((2S,3S,7aS,12bS)-3-ethyl-7a-hydroxy-8-phenyl-1,2,3,4,6,7,7a,12b-octahydroindolo[2,3-a]quinolizin-2-yl)-3-methoxyacrylate], the “β-arrestin1 recruitment (BRET), words” value in series [2] is recorded as “failed to show recruitment”. In [3], the Ki was 15 to 17 nM. In addition, the “Nb33 recruitment efficacy at murine MOR” value in [4] is 15–18%. The Emax in series [5] is 79 to 86%; in series [7] it was 60 to 70%; in series [8] it was less than 10%; in series [9] it was 63 to 75%. Further, in [6], the “mean inhibition of evoked IPSCs” value was “smaller”. The “β-arrestin2 recruitment (BRET), words” value in series [8] is “not measurable”.

Consider `CN1CC[C@]23c4c5ccc(O)c4O[C@H]2[C@@H](O)C=C[C@H]3[C@H]1C5` [morphine, reference compound], for which, in [10] (10 and 30 mg/kg, sc (5-fold and 15-fold ED50)), the locomotor effect entry was “hyperlocomotion effects”. Besides, the “respiratory effects (breath rate)” value in series [11] (30 mg/kg, sc) is “significant respiratory depression for 60 min”. Further, the “place conditioning (CPP/CPA)” value in series [12] is “showed CPP”. The “antinociception ED50 (95% CI), literature” value in series [17] is given as 2.48 (1.57–3.87) mg/kg.

The term Ki denotes a dissociation constant, usually derived from enzyme kinetics or from competition with a known ligand. Read a high Ki as a looser hold on the target. What is called Emax is the size of the effect at its maximum, as opposed to the concentration needed. Broadly, the EC50 is the concentration giving half of the maximal effect. Lower therefore signals a more potent agent.

The values are drawn from paper PMC8530377 (Journal of medicinal chemistry, 2021).
